From ChEMBL document CHEMBL1126729, “Quinolone antibacterials: synthesis and biological activity of carbon isosteres of the 1-piperazinyl and 3-amino-1-pyrrolidinyl side chains” (J Med Chem, 1993)
Values after ≈ are worked out from the molar mass of the structure shown.

What was measured:
Assay type in all cases: functional
DNA gyrase = DNA gyrase (Escherichia coli, UniProt P0AES4+P0AES6); assay: Inhibition of the gyrase mediated cleavage of supercoiled DNA
Bacteria = assay: Geometric mean of MIC was determined in vitro against gram-positive strains using standard microtitration techniques
In short: (§1)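 Per-compound geometric means of the microtitration MICs (μg/mL), calculated separately across the Gram-negative strains and the Gram-positive strains. Pseudomonas aeruginosa is excluded from the Gram-negative mean.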

[1] = Geometric mean of MIC was determined in vitro against gram-negative strains using standard microtitration techniques; in short: as §1
Mus musculus [2] = assay: Protective dose in vivo was determined in acute, lethal systemic infections in female Charles River CD-1 mice against Escherichia coli Vogel; conditions: read-out: PD50
In short: (§2)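 Female Charles River CD-1 mice with an acute, lethal systemic infection received a single compound dose at the time of challenge. The median protective dose (PD50, mg/kg) was taken as the read-out.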

Mus musculus [3] = assay: Protective dose in vivo was determined in acute, lethal systemic infections in female Charles River CD-1 mice against Streptococcus pyogenes C-203; conditions: read-out: PD50; in short: as §2
Escherichia coli [4] = assay: Antibacterial activity was tested in vitro against Escherichia coli Vogel using standard microtitration techniques
In short: (§3)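 Broth microtitration MIC testing against a panel of six Gram-negative and five Gram-positive bacterial strains. Values are given as MIC in μg/mL.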

Escherichia coli [5] = assay: Antibacterial activity was tested in vitro against Escherichia coli H-560 using standard microtitration techniques; in short: as §3
Enterobacter cloacae = assay: Antibacterial activity was tested in vitro against Enterococcus cloacae MA-2646 using standard microtitration techniques; in short: as §3
Enterococcus faecalis = assay: Antibacterial activity was tested in vitro against Enterococcus faecalis MGH-2 using standard microtitration techniques; in short: as §3
Pseudomonas aeruginosa = assay: Antibacterial activity was tested in vitro against Pseudomonas aeruginosa UI-18 using standard microtitration techniques; in short: as §3
Providencia rettgeri = assay: Antibacterial activity was tested in vitro against M-1771 strain of Providencia rettgeri using standard microtitration techniques; in short: as §3
Staphylococcus aureus [6] = assay: (§4) Antibacterial activity was tested in vitro against Staphylococcus aureus UC-76 using standard microtitration techniques
In short: (§5)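 MIC (μg/mL) by standard broth microtitration, as part of a panel of six Gram-negative and five Gram-positive organisms.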

Staphylococcus aureus [7] = assay: Antibacterial activity was tested in vitro against Staphylococcus aureus H-288 using standard microtitration techniques; in short: as §3
Streptococcus pyogenes [8] = assay: (§6) Antibacterial activity was tested in vitro against Streptococcus pyogenes C-203 using standard microtitration techniques; in short: as §5
Klebsiella pneumoniae [9] = assay: Antibacterial activity was tested in vitro against Klebsiella pneumoniae MGH-2 using standard microtitration technique; in short: as §3
Streptococcus pneumoniae = assay: Antibacterial activity was tested in vitro against Streptococcus pneumoniae SV-1 using standard microtitration techniques; in short: as §3
Klebsiella pneumoniae [10] = assay: Antibacterial activity was tested in vitro against Klebsiella pneumoniae MGH-2 using standard microtitration techniques; in short: as §5
Staphylococcus aureus [11] = assay: as §4; in short: as §3; remark: listed apart in the source
Mus musculus [12] = assay: Protective dose in vivo was determined in acute, lethal systemic infections in female Charles River CD-1 mice against Escherichia coli Vogel; 6/1.1.; conditions: read-out: PD50
Mus musculus [13] = assay: Protective dose in vivo was determined in acute, lethal systemic infections in female Charles River CD-1 mice against Streptococcus pyogenes C-203; 50/45.; conditions: read-out: PD50
Streptococcus pyogenes [14] = assay: as §6; in short: as §3; remark: listed apart in the source

Row | Compound | IC50 (DNA gyrase) | MIC (Bacteria) | MIC [1] | ED50 (Mus musculus [2]) | ED50 (Mus musculus [3]) | MIC (Escherichia coli [4]) | MIC (Escherichia coli [5]) | MIC (Enterobacter cloacae) | MIC (Enterococcus faecalis) | MIC (Pseudomonas aeruginosa) | MIC (Providencia rettgeri) | MIC (Staphylococcus aureus [6]) | MIC (Staphylococcus aureus [7]) | MIC (Streptococcus pyogenes [8]) | MIC (Streptococcus pneumoniae) | MIC (Klebsiella pneumoniae [10]) | other results
1 | O=C(O)c1cn(C2CC2)c2nc(N3CCNCC3)c(F)cc2c1=O | > 75.2 µM | 1.2 µg/mL (≈ 3.61 µM) | 0.05 µg/mL (≈ 0.15 µM) | 0.7 mg/kg | 63 mg/kg | – | – | – | – | – | – | – | – | – | – | – | –
2 | O=C(O)c1cn(C2CC2)c2cc(N3CCNCC3)c(F)cc2c1=O [CIPROFLOXACIN] | – | 0.6 µg/mL (≈ 1.81 µM) | 0.05 µg/mL (≈ 0.151 µM) | 1.2 mg/kg | > 260 mg/kg | – | – | – | – | – | – | – | – | – | – | – | –
3 | O=C(O)c1cn(C2CC2)c2cc(C3CCNCC3)c(F)cc2c1=O | 11.5 µM | 1.8 µg/mL (≈ 5.45 µM) | 0.3 µg/mL (≈ 0.908 µM) | 13.8 mg/kg | – | 0.2 µg/mL (≈ 0.605 µM) | 0.2 µg/mL (≈ 0.605 µM) | 0.2 µg/mL (≈ 0.605 µM) | 3.1 µg/mL (≈ 9.38 µM) | 1.6 µg/mL (≈ 4.84 µM) | 0.8 µg/mL (≈ 2.42 µM) | 0.8 µg/mL (≈ 2.42 µM) | 6.3 µg/mL (≈ 19.1 µM) | 0.4 µg/mL (≈ 1.21 µM) | 3.1 µg/mL (≈ 9.38 µM) | – | MIC (Klebsiella pneumoniae [9]): 0.4 µg/mL (≈ 1.21 µM)
4 | NC1CCN(c2nc3c(cc2F)c(=O)c(C(=O)O)cn3-c2ccc(F)cc2F)C1 (stereo not given) [TOSUFLOXACIN] | 7.42 µM | 0.04 µg/mL (≈ 0.0989 µM) | 0.03 µg/mL (≈ 0.0742 µM) | 0.6 mg/kg | 5.7 mg/kg | – | – | – | – | – | – | – | – | – | – | – | –
5 | O=C(O)c1cn(-c2ccc(F)cc2F)c2nc(C3=CCNCC3)c(F)cc2c1=O | 12.5 µM | 0.53 µg/mL (≈ 1.32 µM) | 0.15 µg/mL (≈ 0.374 µM) | – | – | 0.1 µg/mL (≈ 0.249 µM) | 0.1 µg/mL (≈ 0.249 µM) | 0.1 µg/mL (≈ 0.249 µM) | 1.6 µg/mL (≈ 3.99 µM) | 1.6 µg/mL (≈ 3.99 µM) | 0.4 µg/mL (≈ 0.997 µM) | 0.2 µg/mL (≈ 0.498 µM) | 0.8 µg/mL (≈ 1.99 µM) | 0.4 µg/mL (≈ 0.997 µM) | 0.4 µg/mL (≈ 0.997 µM) | 0.2 µg/mL (≈ 0.498 µM) | –
6 | NC1C=C(c2cc3c(cc2F)c(=O)c(C(=O)O)cn3C2CC2)CC1 (stereo not given) | 8.53 µM | 0.35 µg/mL (≈ 1.07 µM) | 0.13 µg/mL (≈ 0.396 µM) | 5.2 mg/kg | – | 0.1 µg/mL (≈ 0.305 µM) | 0.1 µg/mL (≈ 0.305 µM) | 0.1 µg/mL (≈ 0.305 µM) | 0.8 µg/mL (≈ 2.44 µM) | 0.8 µg/mL (≈ 2.44 µM) | 0.2 µg/mL (≈ 0.609 µM) | – | 0.8 µg/mL (≈ 2.44 µM) | 0.2 µg/mL (≈ 0.609 µM) | 0.4 µg/mL (≈ 1.22 µM) | 0.2 µg/mL (≈ 0.609 µM) | MIC (Staphylococcus aureus [11]): 0.1 µg/mL (≈ 0.305 µM)
7 | O=C(O)c1cn(C2CC2)c2cc(C3=CCNCC3)c(F)cc2c1=O | 2.74 µM | 0.46 µg/mL (≈ 1.4 µM) | 0.04 µg/mL (≈ 0.122 µM) | 1.7 mg/kg | > 100 mg/kg | 0.025 µg/mL (≈ 0.0761 µM) | 0.013 µg/mL (≈ 0.0396 µM) | 0.025 µg/mL (≈ 0.0761 µM) | 0.8 µg/mL (≈ 2.44 µM) | 0.8 µg/mL (≈ 2.44 µM) | 0.1 µg/mL (≈ 0.305 µM) | 0.1 µg/mL (≈ 0.305 µM) | 0.8 µg/mL (≈ 2.44 µM) | 0.4 µg/mL (≈ 1.22 µM) | 0.8 µg/mL (≈ 2.44 µM) | 0.1 µg/mL (≈ 0.305 µM) | –
8 | NC1C=C(c2nc3c(cc2F)c(=O)c(C(=O)O)cn3-c2ccc(F)cc2F)CC1 (stereo not given) | 15.7 µM | 0.09 µg/mL (≈ 0.224 µM) | 0.07 µg/mL (≈ 0.174 µM) | – | – | 0.05 µg/mL (≈ 0.125 µM) | 0.025 µg/mL (≈ 0.0623 µM) | 0.05 µg/mL (≈ 0.125 µM) | 0.2 µg/mL (≈ 0.498 µM) | 1.6 µg/mL (≈ 3.99 µM) | 0.2 µg/mL (≈ 0.498 µM) | 0.025 µg/mL (≈ 0.0623 µM) | 0.1 µg/mL (≈ 0.249 µM) | – | 0.1 µg/mL (≈ 0.249 µM) | 0.1 µg/mL (≈ 0.249 µM) | ED50 (Mus musculus [12]): 6 mg/kg; ED50 (Mus musculus [13]): 50 mg/kg; MIC (Streptococcus pyogenes [14]): 0.1 µg/mL (≈ 0.249 µM)
9 | NC1CCN(c2nc3c(cc2F)c(=O)c(C(=O)O)cn3C2CC2)C1 (stereo not given) | 9.03 µM | 0.1 µg/mL (≈ 0.301 µM) | 0.02 µg/mL (≈ 0.0602 µM) | 2 mg/kg | 32 mg/kg | – | – | – | – | – | – | – | – | – | – | – | –
10 | NC1C=C(c2nc3c(cc2F)c(=O)c(C(=O)O)cn3C2CC2)CC1 (stereo not given) | 11.5 µM | 0.35 µg/mL (≈ 1.06 µM) | 0.07 µg/mL (≈ 0.213 µM) | 1.2 mg/kg | 50 mg/kg | 0.05 µg/mL (≈ 0.152 µM) | 0.05 µg/mL (≈ 0.152 µM) | 0.05 µg/mL (≈ 0.152 µM) | 0.4 µg/mL (≈ 1.21 µM) | 0.8 µg/mL (≈ 2.43 µM) | 0.1 µg/mL (≈ 0.304 µM) | 0.1 µg/mL (≈ 0.304 µM) | 0.8 µg/mL (≈ 2.43 µM) | 0.4 µg/mL (≈ 1.21 µM) | 0.4 µg/mL (≈ 1.21 µM) | 0.1 µg/mL (≈ 0.304 µM) | –
11 | O=C(O)c1cn(C2CC2)c2nc(C3=CCNCC3)c(F)cc2c1=O | 11.5 µM | 0.6 µg/mL (≈ 1.82 µM) | 0.03 µg/mL (≈ 0.0911 µM) | 0.5 mg/kg | 42 mg/kg | 0.013 µg/mL (≈ 0.0395 µM) | 0.013 µg/mL (≈ 0.0395 µM) | 0.025 µg/mL (≈ 0.0759 µM) | 0.8 µg/mL (≈ 2.43 µM) | 0.2 µg/mL (≈ 0.607 µM) | 0.05 µg/mL (≈ 0.152 µM) | 0.2 µg/mL (≈ 0.607 µM) | 1.6 µg/mL (≈ 4.86 µM) | 0.4 µg/mL (≈ 1.21 µM) | 0.8 µg/mL (≈ 2.43 µM) | 0.05 µg/mL (≈ 0.152 µM) | –
12 | NC1CCN(c2cc3c(cc2F)c(=O)c(C(=O)O)cn3C2CC2)C1 (stereo not given) | 7.85 µM | 0.09 µg/mL (≈ 0.272 µM) | 0.04 µg/mL (≈ 0.121 µM) | 3.4 mg/kg | 97 mg/kg | – | – | – | – | – | – | – | – | – | – | – | –
13 | O=C(O)c1cn(-c2ccc(F)cc2F)c2nc(N3CCNCC3)c(F)cc2c1=O | – | 0.2 µg/mL (≈ 0.495 µM) | 0.4 µg/mL (≈ 0.989 µM) | – | 2.4 mg/kg | – | – | – | – | – | – | – | – | – | – | – | –
